The list is not random: actives were taken first. Their share in the collection is about 2.7%.
S100A4 MyoIIA = inhibitors of S100A4-myosin IIA peptide binding, primary screen, biochemical, fluorescence polarization, TAMRA-MyoIIA peptide. actives 0.14% (n = 360,000). inhibition, % at 10.7 µM. Protein S100-A4 (Homo sapiens), P26447;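 active = mean inhibition of at least 70% across replicates, with every replicate also reaching that level; inconclusive = mean inhibition reaches 70% but some replicates fall short; inactive = mean inhibition below 70%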
Target sequence (P26447 whole entry, looked up): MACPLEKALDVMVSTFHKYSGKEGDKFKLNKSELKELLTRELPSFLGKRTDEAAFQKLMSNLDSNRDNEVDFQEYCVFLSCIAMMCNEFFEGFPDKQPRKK
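Test system – S100A4 monomer (human) · Compound – single-point compound testing · Schedule – 5 min incubation before reading · Probe or stimulus – TAMRA-labelled myosin IIA heavy-chain peptide probe, 5 nM · Benchmarks – neutral control DMSO, positive control TFP · Medium – Calcium-containing HEPES buffer, pH 7.2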
DENV2 CPE rescue = inhibitors of DENV2 cytopathic effect, primary screen, cell-based, plate reader, single concentration. DENV2-infected cells, cytopathic effect rescue. CPE inhibition, % at 9.99 µM. actives 1.7% (n = 350,000). AID 651640, 2012; in the data active = CPE inhibition above about 20%, passing the limit was not always enough; inconclusive = no clear call, values can overlap the other calls; tested in BHK-21 cells;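 note: 0% = median of neutral control wells and 100% = median of positive control wells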
CaV13 FRET inh = Primary screen for inhibitors of IQ motif and Ca2+-dependent inactivation inhibitor domain binding in CACNA1D, Förster resonance energy transfer in living cells, …; inhibition, % at 12.3 µM; actives 0.098% (n = 340,000); HEK cells, CFP/YFP FRET ICDI-IQ, plate reader, 10 min; percent FRET-ratio fall versus neutral wells; AID 743397;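 active = mean replicate inhibition of at least 30% and at least 1% of replicates passing that level; inconclusive = only one of the two criteria is met; inactive = neither criterion is met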;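 note: 0% = median of the neutral control wells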
SIRT5 inh = SIRT5 desuccinylase inhibitors, primary screen, biochemical, fluorescence imaging, single point, set 5; actives 1.1% (n = 330,000); inhibition, % at 15 µM; Purified SirT5, succinyl-peptide AMC, trypsin-coupled fluorescence; NAD-dependent protein deacylase sirtuin-5, mitochondrial (Homo sapiens), Q9NXA8; in the data active = inhibition above about 15%; inconclusive = no clear call, values can overlap the other calls
Target sequence (Q9NXA8 whole entry, looked up): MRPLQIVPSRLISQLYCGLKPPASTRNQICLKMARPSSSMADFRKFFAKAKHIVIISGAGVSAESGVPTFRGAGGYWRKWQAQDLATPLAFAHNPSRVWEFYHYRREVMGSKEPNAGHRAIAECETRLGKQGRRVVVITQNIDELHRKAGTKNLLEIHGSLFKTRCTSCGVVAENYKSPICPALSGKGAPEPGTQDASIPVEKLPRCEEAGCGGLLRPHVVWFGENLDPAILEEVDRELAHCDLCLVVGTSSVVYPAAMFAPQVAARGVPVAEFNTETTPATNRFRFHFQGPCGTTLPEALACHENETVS
AF4-AF9 inh = inhibitors of AF4 peptide binding to AF9, primary screen, biochemical, AlphaScreen, biotin-AF4 peptide, FLAG-AF9, single point. Protein AF-9 (Homo sapiens), P42568. inhibition, % at 10 µM. actives 0.47% (n = 350,000). AID 651704, 2012;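 active = every replicate reaching a set inhibition limit, whatever the replicate mean, cut at about 25% in these data; inconclusive = mean inhibition reaches that limit but some replicates miss it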;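 note: 0% = plate neutral control median and 100% = total signal loss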
* marks the source's active call; other numbers are inactive results; ? = inconclusive; . = no result shown.

SMILES	S100A4 MyoIIA	DENV2 CPE rescue	CaV13 FRET inh	SIRT5 inh	AF4-AF9 inh
COC(=O)C1=C(c2ccc(OC(F)(F)F)cc2)C[C@@H]2CC[C@H]1N2C(=O)N1CCCCC1	0	48*	-5	.	2
Cn1cccc1CNCCc1ccc(F)cc1	-2	.	-3	8	.
Cc1ccccc1N1C(=O)NC(=O)/C(=C\c2cnn(-c3ccccc3)c2)C1=O	-6	-5	-14	20*	-2
COc1cccc(-c2ccc3c(c2)C2c4cnnn4-c4ccccc4C(=O)N2CC3)c1 (centres undefined)	4	?	-4	0	.
O=C(Cc1cccnc1)N1CCCCN2[C@H](CO)[C@@H](c3ccc(/C=C/c4ccccc4)cc3)[C@@H]2C1	-1	-9	.	-6	9
COC(=O)[C@H]1[C@H](CO)[C@H]2Cn3c(ccc(-c4ccccc4)c3=O)[C@@H]1N2CCc1ccccc1	3	-5	.	1	0
Cc1c(CCC(=O)N2C[C@H]3C[C@@H](C2)c2cccc(=O)n2C3)c(=O)oc2c(C)c(O)ccc12	-6	56*	.	-20	-2
O=C(O)[C@H]1[C@H](CO)[C@H]2Cn3c(ccc(-c4ccc(F)cc4)c3=O)[C@@H]1N2CC1CCCC1	0	-6	.	0	-3
C/C=C/c1ccc([C@H]2[C@@H](CO)N3CCCCN(C(=O)Cc4ccncc4)C[C@@H]23)cc1	-1	140*	.	1	-8
Oc1ccccc1-[n+]1c(-c2ccccc2)cc(-c2ccccc2)cc1-c1ccccc1	-7	.	-5	.	23
COC(=O)C1=C(c2ccccc2)C[C@@H]2CC[C@H]1N2C(=O)N1CCOCC1	-2	38*	-11	.	0
COC(=O)[C@@H]1[C@@H](CO)[C@@H]2Cn3c(ccc(-c4cccnc4)c3=O)[C@H]1N2S(=O)(=O)c1ccccc1F	14	11	.	-21	-2
O=C(Cc1cccnc1)N1CCCCN2[C@H](CO)[C@@H](c3ccc(/C=C/c4ccccc4)cc3)[C@H]2C1	-1	1	.	-2	27*
COc1ccc(-c2ccc([C@@H]3[C@H](CO)N4CCCCN(C(=O)Cc5ccccc5)C[C@@H]34)cc2)cc1	1	2	.	1	3
COc1ccc(C#Cc2ccc([C@@H]3[C@H](CO)N4CCCCN(C(=O)Cc5cccnc5)C[C@@H]34)cc2)cc1	-14	27*	.	-1	0
CN1C(=O)C(=Cc2ccccc2OCc2ccc(Cl)cc2)C(=O)N(C)C1=O	4	-4	-19	112*	-5
O=C(Cc1cccnc1)N1CCCCN2[C@@H](CO)[C@@H](c3ccc(C#CC4CC4)cc3)[C@@H]2C1	5	-2	.	0	2
O=C(NCc1cccnc1)Nc1ccc([N+](=O)[O-])cc1	3	36*	.	-2	0
CN(C)Cc1c[nH]c2ccc([N+](=O)[O-])cc12	-2	0	-6	.	1
COC(=O)[C@H]1[C@H](CO)[C@H]2Cn3c(ccc(-c4cccc(OC)c4)c3=O)[C@@H]1N2C(=O)c1cnccn1	7	19	.	3	0
O=C(NCCN1CCC2(CC1)C(=O)NCN2c1ccccc1)c1ccccc1F	0	31*	-10	.	2
N#Cc1cccc(-c2ccc([C@@H]3[C@H]4CN(C(=O)Cc5ccccc5)CCCCN4[C@H]3CO)cc2)c1	9	1	.	-1	-6
COC(=O)C1C(c2ccc(C)cc2)CC2CCC1N2C (centres undefined)	-3	28*	.	.	.
O=C(Cc1cccnc1)N1CCCCN2[C@H](CO)[C@H](c3ccc(/C=C/c4ccccc4)cc3)[C@H]2C1	-1	25*	.	1	16
Cc1ccccc1-[n+]1c(-c2ccccc2)cc(-c2ccccc2)cc1-c1ccccc1	40	76*	-11	-1	7
SMILES	S100A4 MyoIIA	DENV2 CPE rescue	CaV13 FRET inh	SIRT5 inh	AF4-AF9 inh
COc1ccc(CCNCc2cccn2C)cc1OC	0	69*	-2	0	10
O=C(O)[C@@H]1[C@@H](CO)[C@@H]2Cn3c(ccc(-c4ccccc4)c3=O)[C@H]1N2S(=O)(=O)c1ccccc1F	1	-3	.	9	-1
O=C(NCCN1CCC2(CC1)C(=O)NCN2c1ccccc1)c1ccc(Cl)cc1	1	-4	-10	.	6
COC(=O)[C@@H]1[C@@H](CO)[C@@H]2Cn3c(cccc3=O)[C@H]1N2C(=O)C1CCCC1	-5	-1	.	0	-4
C=CCCC1(C2=CCCCC2)C(=O)NC(=O)NC1=O	12	27*	-6	-4	-2
CC(C)OC(=O)C1C(c2ccc(I)cc2)CC2CCC1N2C (centres undefined)	1	4	.	.	.
COc1ccc(CCC(=O)N2C[C@H]3C[C@@H](C2)c2cccc(=O)n2C3)cc1	-2	3	.	.	-2
COC(=O)C1=C(c2ccc(OC(F)(F)F)cc2)C[C@@H]2CC[C@H]1N2C(=O)NCc1ccco1	-6	13	-5	-2	-7
COc1cccc(-c2ccc([C@H]3[C@@H](CO)N4CCCCN(C(=O)Cc5ccncc5)C[C@@H]34)cc2)c1	-7	27*	.	3	-9
Brc1ccc2c(c1)-n1nncc1CNC2	-5	?	-4	0	.
CN(C)Cc1c[nH]c2cc([N+](=O)[O-])ccc12	5	-5	-8	16*	-2
CN(C)C1C(=O)C(C(N)=O)=C(O)C2(O)C(=O)C3=C(O)c4c(O)cccc4C(C)(O)C3C(O)C12 (centres undefined)	-1	-4	-5	40*	6
COc1cccc(-c2ccc([C@@H]3[C@@H](CO)N4CCCCN(C(=O)Cc5ccncc5)C[C@@H]34)cc2)c1	-5	6	.	0	-7
CNc1ccc2oc(C[C@H]3O[C@@]4(CC[C@H]3C)O[C@H]([C@H](C)C(=O)c3ccc[nH]3)[C@H](C)C[C@H]4C)nc2c1C(=O)O	3	43*	-5	0	-3
C=CCC1(CN2CCCC2=O)C(=O)NC(=O)NC1=O	1	.	.	-8	.
COC(=O)[C@@H]1[C@@H](CO)[C@@H]2Cn3c(ccc(-c4ccccc4F)c3=O)[C@H]1N2	-33	1	.	-11	-5
CN1C(=O)C(=Cc2ccccc2Oc2ccc(Cl)cc2)C(=O)N(C)C1=O	.	.	1	.	.
N#Cc1cccc(-c2ccc([C@@H]3[C@@H](CO)N4CCCCN(C(=O)Cc5ccccc5)C[C@@H]34)cc2)c1	1	38*	.	0	-5
COc1ccc(CC(=O)N2C[C@H]3C[C@@H](C2)c2cccc(=O)n2C3)cc1	40	27*	.	.	-2

Bioassay records as filed in PubChem BioAssay.
